Experimental data: paper PMC2858377 (Nature structural & molecular biology, 2009)
“Also recorded” adds a separate entry of the source. Each block holds one molecule with its values, some of them ahead of it.

Columns and labels:
14-3-3ζ [1] = target: T1, 14-3-3ζ (Homo sapiens, UniProt P63104); test: Isothermal titration calorimetry of KH1-derived peptides with 14-3-3ζ; format: binding; settings: ITC, 200 μM 14-3-3ζ, 2 mM peptide, 30°C
T1 sequence (P63104 1-245): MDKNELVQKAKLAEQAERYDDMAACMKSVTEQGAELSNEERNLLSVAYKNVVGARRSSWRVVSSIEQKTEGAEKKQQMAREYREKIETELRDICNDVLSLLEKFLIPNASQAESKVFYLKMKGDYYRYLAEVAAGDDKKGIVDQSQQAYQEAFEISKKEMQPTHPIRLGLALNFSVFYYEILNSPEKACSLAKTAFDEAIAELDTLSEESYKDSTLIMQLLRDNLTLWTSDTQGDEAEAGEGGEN
How it was run: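 14-3-3ζ was dialysed into 10 mM Tris pH 7.4, 50 mM NaCl, 1 mM TCEP. It was titrated with phosphorylated or unphosphorylated KH1-derived peptide dissolved in the dialysis buffer, in a VP-ITC microcalorimeter. Concentrations given are 200 μM protein and 2 mM peptide; all runs were at 30 °C.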

[2] = system: nuclear/cytoplasmic distribution of KSRP in HIRc-B cells; test: KSRP sub-cellular localization, HIRc-B cells; format: cell-based; settings: insulin 10^−6 M, 1h; nuclear and cytoplasmic extracts
[3] = system: cellular distribution of AUF1 and hnRNPA1 in HIRc-B cells; test: AUF1 and hnRNPA1 cellular distribution, HIRc-B cells; format: cell-based; settings: insulin 10^−6 M, 1h
14-3-3ζ [4] = target: T1, 14-3-3ζ; test: SOFAST 15N-1H HMQC NMR titration of 14-3-3 into 15N-labelled KH1 / phospho-KH1; format: binding; settings: 15 μM KH1 or phospho-KH1, KH:14-3-3 1:2 ratio
How it was run: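 15N-labelled KH1 or AKT1-phosphorylated KH1 in 10 mM Tris-HCl pH 7.4, 50 mM NaCl, 1 mM TCEP was mixed with 14-3-3ζ at a 1:2 ratio. SOFAST 15N-HMQC spectra were superimposed on free-domain spectra to track resonance broadening. For competition, the phosphorylated KH1 peptide was added to the phospho-KH1–14-3-3 complex at a 1:2:10 ratio.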

AU-rich RNA targets = test: KH domain–RNA binding by 15N-HSQC NMR titration
How it was run: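 Chemically synthesised RNA hexamers, used without further purification, were titrated into the 15N-labelled KH domain sample. 15N-HSQC spectra were acquired across the titration, with the protein in Tris-HCl pH 7.4/NaCl/TCEP buffer at 27°C.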

AKT1 = test: In vitro phosphorylation by AKT kinase; format: biochemical; settings: 100 μM KH1, 1 μg recombinant active AKT1, 37°C, 48 hours
Folding state by NMR = format: physicochemical; settings: for folding state (in words): SOFAST 15N-1H HMQC, 10 mM Tris-HCl pH 7.4, 50 mM NaCl, 1 mM TCEP
How it was run: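 KH1 (residues 130–218) was phosphorylated with active AKT1 and separated from unphosphorylated protein by gel filtration, with identity confirmed by mass spectrometry. Samples were exchanged into 10 mM Tris-HCl pH 7.4, 50 mM NaCl, 1 mM TCEP and examined by 15N-HSQC / SOFAST HMQC. Phospho-KH1 was then dephosphorylated with 100 U λ phosphatase (60 min, 37 °C), re-purified and re-examined. Heat-inactivated AKT1 and S193A mutant served as controls.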

[5] = CD spectroscopy / thermal unfolding; format: physicochemical
KSRP KH2 = test: KH1–KH2 inter-domain interaction by 15N-HSQC NMR; format: binding, human; settings: 15N-HSQC of KH1_143–218, KH2_233-305 and KH12_143–305

binding to 14-3-3ζ (in words) (14-3-3ζ [1]): no binding is observed
Molecule: non phosphorylated peptide: KH1-derived non-phosphorylated peptide used in ITC (YGLPERSVSLTGAPES)

Molecule: insulin: insulin treatment induces AKT activation in HIRc-B cells
KSRP localization [2]: AKT activation promotes nuclear localization of KSRP
effect on AUF1 and hnRNPA1 distribution [3]: did not affect the cellular distribution of the ribo-nucleoproteins AUF1 and hnRNPA1

interaction with 14-3-3 (change in spectrum) (14-3-3ζ [4]; listed as Non-phosphorylated KH1): not recognized by 14-3-3
Kd (AU-rich RNA targets; read-out: Kd for AU-rich RNA, 5′-UAUUUA-3′ and 5′-UAUUAU-3′ RNAs, 25 μM 15N-labeled KH domain, 10 mM Tris-HCl pH 7.4, 100 mM NaCl, 1 mM TCEP, 27°C, too low to be accurately measured): > 1 mM
phosphorylation efficiency (AKT1): ~ 90%
B1: KH1: first KH domain of human KSRP (Ile130–Gly218) (protein)
chain: ISSQLGPIHPPPRTSMTEEYRVPDGMVGLIIGRGGEQINKIQQDSGCKVQISPDSGGLPERSVSLTGAPESVQKAKMMLDDIVSRGRGG
modifications: 15N-labelled
interaction with 14-3-3 (change in spectrum) (14-3-3ζ [4]): the two proteins are not interacting; also recorded: No appreciable change is observed in the spectrum of the domain
affinity for AU-rich sequences (in words) (AU-rich RNA targets; compared with the other KH domains): affinity substantially lower than that of the other KH domains
folding state (in words) (Folding state by NMR): folded
fraction of unfolded protein ([5]; 37°C): ~ 16%
interaction of KH1 with KH2 (in words) (KSRP KH2): KH1 and KH2 do not interact in a stable and specific way

B2: phospho-KH1: KSRP KH1 phosphorylated by AKT kinase at Ser193 (protein)
chain: B1 chain
modifications: phosphoserine at 193; 15N-labelled
interaction with 14-3-3 (change in spectrum) (14-3-3ζ [4]): Selected resonances broaden substantially; also recorded: interacts with the protein
interaction with 14-3-3 (change in spectrum) (14-3-3ζ [4]; listed as phosphorylated KH1): strong selective decrease in the intensity of the NMR signal of a small number of resonances
folding state (in words) (Folding state by NMR): unfolded
folding state (in words) (Folding state by NMR; listed as phosphorylated protein): essentially unfolded
folding after de-phosphorylation (in words) (Folding state by NMR; SOFAST HMQC after λ protein phosphatase, 100 Units, 60 minutes, 37 °C): removal of the phosphate group leads to complete refolding of the protein
effect of temperature on CD spectrum ([5]; CD at 20, 40, 60, 80 and 95 °C): The spectrum of the protein does not change with temperature; also recorded: The spectra do not change substantially at increasing temperatures
apparent percentage of unfolded peptidic chain ([5]; CD, 20 °C, range expected for fully unfolded proteins 69.8-89.9 %): 79.9%
